Screening data (PubChem)
PP1 counter: PP1-alpha phosphatase inhibitors, primary screen, counter-screen for PP5 inhibitor project, biochemical, fluorescence, OMFP substrate, single point; Serine/threonine-protein phosphatase PP1-alpha catalytic subunit (Homo sapiens), P62136; purified PP1alpha; inhibition, % at 6.7 µM; hit rate 0.9% among 320,000; AID 2235, 2010;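 active = inhibition above the mean inhibition of all tested compounds plus 3 SD, computed separately for each screening campaign, cut at about 15% in these data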
Target sequence (P62136 whole entry, looked up): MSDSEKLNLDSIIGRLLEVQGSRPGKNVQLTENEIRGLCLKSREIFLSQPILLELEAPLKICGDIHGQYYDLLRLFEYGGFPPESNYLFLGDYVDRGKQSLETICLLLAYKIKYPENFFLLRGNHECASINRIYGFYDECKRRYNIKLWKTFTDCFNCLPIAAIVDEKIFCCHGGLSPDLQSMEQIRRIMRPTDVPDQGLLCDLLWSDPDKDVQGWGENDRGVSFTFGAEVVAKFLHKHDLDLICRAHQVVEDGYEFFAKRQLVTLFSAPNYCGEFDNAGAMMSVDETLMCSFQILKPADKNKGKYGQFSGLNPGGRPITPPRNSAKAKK
NS3 helicase inh: inhibitors of HCV NS3 helicase, primary screen, biochemical, Cy5 molecular beacon fluorescence | hit rate 0.56% among 290,000 | NS3 helicase DNA unwinding | inhibition, % at 10.9 µM | Hepatitis C virus NS3 helicase;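 active = inhibition above the mean of all tested compounds plus 3 SD, set per campaign, cut at about 35% in these data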;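 note: 0% = DMSO wells and 100% = thioflavine S control wells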
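System: HCV NS3 helicase fragment; control set: DMSO and thioflavine S; technique: Cy5 fluorescence at 0 and 60 min, beacon hairpin quenching; reagent: beacon DNA duplex substrate plus ATP; replicates: singlicate; schedule: 1 h reaction at 25 °C, ATP-initiated; medium: MOPS buffer pH 6.5 with MgCl2, DTT, Tween20, BSA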
ZTA counter: counter-screen for EBNA-1 inhibitors: inhibitors of Epstein-Barr virus ZTA. ZTA-DNA binding, fluorescence polarization. P03206. AID 2234. hit rate 0.15% among 320,000. inhibition, % at 11 µM; in the data active = inhibition above about 33%
EBNA-1 inh: EBNA-1 DNA-binding inhibitors, primary screen, biochemical, fluorescence polarization. inhibition, % at 14.8 µM. hit rate 0.34% among 300,000. AID 1950, 2009; in the data active = inhibition above about 28%
HCV core dimer: inhibitors of HCV core protein dimerization, primary screen, biochemical, TR-FRET, high-throughput. hit rate 0.33% among 300,000. inhibition, % at 5 µM. TR-FRET GST/Flag-core106 dimerization, 1536-well;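 active = inhibition above the mean of all tested compounds plus 3 SD, set per screening campaign, cut at about 45% in these data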
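Material: GST/Flag-tagged HCV core106 proteins. Incubation: 4 h, 22.5 °C incubation. Read-out basis: inhibition (%) from 671 over 617 nm ratio. Measured by: TR-FRET, excitation 340 nm, emission 617 and 671 nm.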
NS3 hel confirm: HCV NS3 helicase inhibitors, retest, confirmation, biochemical, Cy5 molecular beacon fluorescence, triplicate | hit rate 31% among 1,600 | shares compounds with NS3 helicase inh | inhibition, % at 10.9 µM | AID 1943, 2009 | NS3 helicase DNA unwinding;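 active = inhibition above the mean of all tested compounds plus 3 SD, cutoff set per campaign, cut at about 36% in these data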
DNA FID counter: compounds displacing fluorescent DNA intercalator, artefact control for HCV NS3 helicase inhibitor project, biochemical, FID fluorescence, triplicate | shares compounds with NS3 helicase inh | DNA fluorescent intercalator displacement | hit rate 4% among 1,600 | inhibition, % at 7.9 µM; in the data active = inhibition above about 37%;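 note: 0% = vehicle and 100% = reference compound; higher means more displacement of ethidium bromide from the DNA hairpin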
* hit, by the source's call; · = no result given. Sampled rows, rich in hits. Any-hit rate of the full collection: about 1.9%.

SMILES | PP1 counter | NS3 helicase inh | ZTA counter | EBNA-1 inh | HCV core dimer | others
O=C1NC(=O)C(=C/C=C/c2coc3ccc(Br)cc3c2=O)C(=O)N1 | 0.9 | 48.0* | 20.9 | -1.4 | 4.1
Cc1cc2c(C(C)C)c(O)c(O)c(C=O)c2c(O)c1-c1c(C)cc2c(C(C)C)c(O)c(O)c(C=O)c2c1O | · | 36.8* | · | · | ·
C=CCn1c(O)c(C(CC)=Nc2ccc3c(c2)CCC3)c(=O)[nH]c1=O | 0.3 | 3.0 | -10.0 | -7.7 | -1.4
O=C(O)Cn1cc(/C=C2\C(=O)NC(=O)N(c3ccc(Br)cc3)C2=O)c2ccccc21 | 3.8 | 49.0* | 13.1 | 3.0 | 6.8 | NS3 hel confirm=28.5;DNA FID counter=-8.5
CCC(C)N1C(=O)/C(=C/c2ccc3c(c2)CCN3CCCCl)C(=O)NC1=S (stereo unspecified) | -0.3 | 22.1 | 7.5 | 3.3 | 71.5*
Cc1cccc(NC(=O)CN2CCN(C(=O)COc3cccc(Br)c3)CC2)c1C | -1.9 | · | -4.4 | · | ·
C=C1C(=O)O[C@@H]2C[C@@H](C)[C@H]3C=CC(=O)[C@]3(O)C[C@@H]12 | 2.7 | · | 1.4 | 6.7 | 46.6*
c1ccc(C2OCCN3CCCCC23)cc1 (stereo unspecified) | 1.5 | 7.8 | 4.7 | -1.2 | 5.4
C=CCn1c(O)c(C(CC)=Nc2ccc(N(C)C)cc2)c(=O)[nH]c1=O | 0.2 | 20.3 | 137.6* | 126.8* | 0.3
OCC[n+]1c2ccccc2nc2ccc(N3CCOCC3)cc21 | -0.3 | 25.4 | 115.0* | 84.4* | -76.5
O=P(Oc1ccccc1)(Oc1ccccc1)c1ccccc1 | -3.5 | 3.9 | 3.0 | 5.2 | 2.1
Cc1ccc(NP(=O)(Nc2ccc(C)cc2)Oc2ccccc2)cc1 | -5.7 | -18.0 | 16.5 | 1.0 | 6.4
Cc1ccc2c(c1Cl)NC(C(=O)O)C1CC(Sc3ccccc3[N+](=O)[O-])C(Cl)C21 (stereo unspecified) | 2.3 | 13.5 | -4.8 | -1.7 | 66.3*
O=C1NC(=O)C(=Cc2coc3ccccc3c2=O)C(=O)N1 | 2.5 | -7.1 | -8.1 | -0.9 | 1.0
COC(=O)C1=C(c2ccc(F)cc2OCc2ccccc2)C[C@@H]2CC[C@H]1N2C(=O)NCCCOC(C)C | -0.8 | · | -0.8 | · | ·
COC(=O)C1=C(c2ccc(F)cc2OCc2ccccc2)C[C@@H]2CC[C@H]1N2C(=O)NCCNC(C)=O | 6.8 | · | -17.3 | · | ·
O=c1c2cc(Br)ccc2[nH]c(=S)n1-c1ccccc1 | 8.0 | 1.1 | 1.2 | 0.1 | -1.3
CC(C)c1ccc(N2C(=O)NC(=O)/C(=C/C=C/c3ccco3)C2=O)cc1 | 17.3* | 22.8 | 2.3 | 2.4 | 34.8
Cc1cccc(N2C(=O)NC(=O)/C(=C\c3ccc4c(c3)CCCN4Cc3ccccc3)C2=O)c1 | 1.6 | 7.0 | 1.6 | 5.3 | 21.4
O=C(c1cccn2c(=O)c3cc(Cl)ccc3nc12)N1CCC2(CC1)OCCO2 | -2.8 | -7.2 | -20.7 | 6.6 | -0.4
O=c1c2ccccc2[nH]c(=S)n1-c1ccc(Br)cc1 | 19.7* | -8.9 | 6.0 | -5.4 | 3.8
O=C1NC(=O)N(c2ccccc2)C(=O)/C1=C\c1ccc([N+](=O)[O-])o1 | 4.6 | 34.1 | 41.5* | -1.8 | 2.4
CN(C)[C@@H]1C(=O)C(C(N)=O)=C(O)[C@@]2(O)C(=O)C3=C(O)c4c(O)cccc4[C@@](C)(O)[C@H]3C[C@@H]12 | 29.3* | · | 6.9 | 22.2 | 52.1*
COc1ccc(OCC(=O)N2CCCC(N3CCN(c4ccccc4C)CC3)C2)cc1 (stereo unspecified) | 1.9 | -11.9 | -11.2 | -3.2 | 3.6
CCN(CC)c1ccc(N=Cc2c(O)n(-c3ccc(Cl)cc3)c(=O)[nH]c2=O)cc1 | 1.1 | 7.4 | -8.6 | -3.8 | 13.3
CN(C)C1C(=O)C(C(N)=O)=C(O)C2(O)C(=O)C3=C(O)c4c(O)cccc4C(C)(O)C3CC12 (stereo unspecified) | 5.8 | 42.5* | -3.6 | 3.3 | -0.2 | NS3 hel confirm=3.8;DNA FID counter=11.1
